Rows were chosen to be rich in hits. Some 1.3% of all compounds tested hit in one or more screens of this group.
PDI inh: blocks human protein disulfide isomerase activity. 350,000 compounds, 0.052% hits. PDI insulin aggregation turbidity, A650, 90 min. P07237. AID 588391. inhibition, % at 10 µM;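 active means mean inhibition across replicates of 30% or more, whatever share of single replicates reach that level; inconclusive means mean inhibition below 30% while every single replicate reaches 30%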
Target sequence (P07237 whole entry, looked up): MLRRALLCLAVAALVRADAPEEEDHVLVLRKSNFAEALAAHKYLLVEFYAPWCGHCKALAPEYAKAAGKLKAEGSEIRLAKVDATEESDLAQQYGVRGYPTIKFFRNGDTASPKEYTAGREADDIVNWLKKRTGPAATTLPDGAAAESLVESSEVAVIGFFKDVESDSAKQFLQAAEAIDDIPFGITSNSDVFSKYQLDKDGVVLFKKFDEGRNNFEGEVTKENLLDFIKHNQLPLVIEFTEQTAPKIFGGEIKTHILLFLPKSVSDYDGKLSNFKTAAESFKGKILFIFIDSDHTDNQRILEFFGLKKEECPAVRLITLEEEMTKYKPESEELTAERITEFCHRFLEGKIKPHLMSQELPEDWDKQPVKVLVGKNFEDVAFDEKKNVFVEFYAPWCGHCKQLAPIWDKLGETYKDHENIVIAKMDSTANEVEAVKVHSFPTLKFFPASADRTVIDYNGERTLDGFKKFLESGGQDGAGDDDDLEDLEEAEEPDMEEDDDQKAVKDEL
FN deposition inh: fibronectin deposition inhibition | inhibition, % at 12.6 µM | 350,000 compounds, 0.086% hits | AH1F fibroblasts, Alexa488-fibronectin deposition fluorescence, overnight;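 active means mean inhibition across replicates of 30% or more, regardless of how many single replicates reach that level; inconclusive means mean under 30% yet at least half of replicates reach 30%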
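Material – AH1F fibroblast monolayer, labelled fibronectin deposition · Reagent – labelled fibronectin 24 nM · Timing – 1 h adhesion, overnight exposure · Measured by – fluorescence at 485 nm excitation, 525 nm emission · Read-out – inhibition of fibronectin deposition signal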
ERp5 block: ERp5 (human) disulfide isomerase inhibition | Q15084 | ERp5 insulin aggregation, absorbance 650 nm, 90 min | 350,000 compounds, 0.05% hits | inhibition, % at 9.99 µM;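 active means mean replicate inhibition above about 25%, with every replicate also reaching it, limit read from the data, passing the limit was not always enough; inconclusive means only one of those two criteria met; inactive means neither criterion met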
MLL AF4-AF9 inh: MLL-AF4/AF9 protein interaction inhibition | AlphaScreen, biotin-AF4 peptide binding to FLAG-AF9 | inhibition, % at 10 µM | 350,000 compounds, 0.47% hits | AID 651704;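 active means every replicate reaching a set inhibition limit, whatever the replicate mean, cut at about 25% in these data; inconclusive means mean inhibition reaches that limit but some replicates miss it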
SIRT5 block: blocks human SIRT5 desuccinylation of peptide | Q9NXA8 | Purified SirT5, succinyl-peptide AMC, trypsin-coupled fluorescence | inhibition, % at 15 µM | 330,000 compounds, 1.1% hits; in the data active means inhibition above about 15%; inconclusive means no clear call, values can overlap the other calls
Numbers stand for hits; i = inactive; ? = inconclusive; nt = not tested or not shown.

SMILES | PDI inh | FN deposition inh | ERp5 block | MLL AF4-AF9 inh | SIRT5 block
CCOc1ccc(S(=O)(=O)Nc2cccc(C)c2)c2cccnc12 | i | i | i | i | 18
COc1ccc(N=Nc2cc(OC)c(N)cc2OC)cc1 | i | i | i | 32 | i
COc1cc2c(cc1OC)C(c1ccc(Cl)cc1)CC(=O)N2 (stereo unspecified) | i | i | i | i | 17
C[C@H]1CN(C)C(=O)Cc2cc([N+](=O)[O-])ccc2O[C@@H]1CN(C)C(=O)OC(C)(C)C | nt | i | nt | nt | nt
CCCCCCN1C[C@@H](O)[C@H](n2cc(COC(=O)c3ccccc3)nn2)C[C@@H]1c1ccccc1 | i | i | i | i | i
CC(c1cccs1)N(C(=O)Nc1ccccc1)C1CCCCC1 (stereo unspecified) | i | i | nt | nt | nt
Cc1noc(C)c1NC(=O)N(C)C[C@@H]1OCCCC[C@H](C)Oc2ccc(NC(=O)Nc3ccc(F)cc3)cc2C(=O)N([C@@H](C)CO)C[C@@H]1C | nt | i | i | i | 31
C[C@@H]1CN([C@H](C)CO)C(=O)c2cc(N(C)C)ccc2O[C@H]1CN(C)S(=O)(=O)c1ccccc1 | nt | nt | i | i | 32.5
COc1ccc(C2CC(=O)C(C=NCCO)=C(O)C2)cc1 (stereo unspecified) | i | i | i | i | 23
CC(C)CC#Cc1ccc2c(c1)O[C@H](CN(C)C(=O)C1CCC1)[C@@H](C)CN([C@H](C)CO)S2(=O)=O | nt | nt | i | i | i
O=C(C[n+]1cc(-c2ccc(Cl)cc2)n2c1CCC2)N1c2ccccc2Sc2ccccc21 | i | i | nt | nt | nt
Cc1cn2c(N)c(C=C3C=C(Cl)C(=O)C(Cl)=C3)c(=O)nc2s1 | i | i | i | i | 20
CC1CCN(C2=C(NS(=O)(=O)c3ccccc3)C(=O)c3ccccc3C2=O)CC1 | i | i | i | 57 | i
Cc1ccc(-c2ccc(C3[C@@H]4CN(C(=O)Nc5ccc(C(F)(F)F)cc5)C[C@H]3N4)cc2)cc1 (stereo partly specified) | nt | i | i | i | i
Cc1ccc2nc(C)cc(Cl)c2c1 | i | nt | i | i | i
CC(C)Cc1nnc(NC(=O)Cc2ccc([N+](=O)[O-])cc2)s1 | i | i | i | i | 29
COc1ccccc1NC(=O)N1CCCCN2[C@H](CO)[C@@H](c3ccc(C#CC4CC4)cc3)[C@H]2C1 | nt | nt | i | 25 | i
C[C@@H]1CN([C@@H](C)CO)C(=O)Cc2cc(NS(=O)(=O)c3ccccc3)ccc2O[C@H]1CN(C)Cc1ccc(Cl)c(Cl)c1 | nt | i | i | i | 20.5
CN(CCO)c1ccc(C=NNc2ccc([N+](=O)[O-])cc2S(=O)(=O)Nc2ccccc2C(=O)O)cc1 | i | i | i | ? | 22
COCCn1c(SCC(=O)N2CCC(C)CC2)nc2c(c1=O)SCC2 | i | i | i | i | 25
Cc1ccc(S(=O)(=O)N2C(=O)[C@@H]3Cc4ccccc4CN3C2=O)cc1 | i | i | i | i | 17
CCc1ccc(-c2csc3nc[nH]c(=O)c23)cc1 | i | i | i | i | i
CCS(=O)(=O)N1CCN(c2ccccc2F)CC1 | i | i | nt | nt | nt
C[C@@H]1CCCCO[C@@H](CN(C)C(=O)Cc2ccccc2)[C@@H](C)CN([C@@H](C)CO)C(=O)c2cc(NC(=O)Nc3ccc(F)cc3)ccc2O1 | nt | nt | i | i | 32
CC(=O)c1c(C)[nH]c(C(=O)N2CCN(c3ncccn3)CC2)c1C | nt | i | i | i | 15.7
SMILES | PDI inh | FN deposition inh | ERp5 block | MLL AF4-AF9 inh | SIRT5 block
C[C@@H]1CN([C@@H](C)CO)S(=O)(=O)c2ccc(/C=C/c3ccccc3)cc2O[C@@H]1CN(C)Cc1ccccc1 | nt | nt | i | i | 18.6
CCc1ccc(S(=O)(=O)Nc2ccc(Cl)cn2)cc1 | i | i | i | i | i
CC(C)NC(=S)N/N=C/c1sc(N2CCCCC2)nc1-c1cccs1 | i | i | i | i | i
COc1ccc(-c2sc(Nc3ccccc3)n[n+]2-c2ccc(F)cc2)cc1Br | i | i | i | i | nt
Fc1cccc(C2NC(=S)NC3=C2N2CCC3CC2)c1 (stereo unspecified) | i | i | i | nt | 21
Cc1cccc(OCC(=O)N/N=C/c2ccc(N(C)C)cc2)c1 | i | i | i | i | i
C[C@H]1CN([C@@H](C)CO)S(=O)(=O)c2ccc(C3=CCCC3)cc2O[C@@H]1CN(C)Cc1cncnc1 | nt | nt | i | i | i
CN(C)CC1CC/C(=C\c2ccc(O)cc2)C1=O (stereo unspecified) | 86.6 | i | i | i | i
CCCCCCCCN1C(=O)[C@H](CC(=O)NCCCN2CCCC2=O)C[C@@]2(C(=O)OC)CC(C)(C)CC=C12 | nt | i | i | i | 19.2
COc1ccc(CCNC(=O)c2ccc(N(C)S(=O)(=O)c3ccc(C)cc3)cc2)cc1OC | i | i | i | i | i
